# Marks after values point to notes of the source that are not given here.
# How the values were obtained:
# [1] = PopPK model of MDMA and MDA; type: in vivo, human
# In short: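 Single-dose plasma data came from 65 healthy volunteers: 16 from the fasted food-effect study and 49 from a randomized, double-blind, placebo-controlled crossover study. The dataset held 2012 MDMA and 1871 MDA samples, excluding BLQ values, samples with missing time and pre-dose concentrations. Modelling used nonlinear mixed effects with first-order conditional estimation with interaction. One- and two-compartment models were tested, with first-order or sequential zero-/first-order absorption.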
# [2] = MPKF phase I two-period crossover food effect pharmacokinetic study; type: in vivo, human; details: for AUC0–inf LSM geometric mean ratio (90% CI) / C max LSM geometric mean ratio (90% CI): fed (test) vs fasted (reference); for AUC(0-inf) / Cmax: human, 120 mg; for AUC(0-inf): AUC0–inf; for Cmax: C max
# [3] = HVs, single oral dose of 100 mg MDMA HCl, absence of paroxetine; cited from earlier work
# [4] = cited from earlier work
# [5] = plasma, oral, Median [Min, Max], 120 mg MDMA HCl, Fasted
# [6] = plasma, oral, Median [Min, Max], 120 mg MDMA HCl, Fed
# [7] = plasma, po, Geo. Mean (Geo. CV%), single oral 120 mg MDMA HCl, Fasted, N = 15
# [8] = plasma, po, Geo. Mean (Geo. CV%), single oral 120 mg MDMA HCl, Fed (high-fat/high-calorie meal), N = 14
# [9] = MPKF fasted vs NIDA light breakfast
# [10] = MPKF fed vs NIDA light breakfast
smiles,measurement,setting,value
"CC(N)Cc1ccc2c(c1)OCO2 (stereo not drawn) [MDA, 3,4‐methylenedioxyamphetamine]",lower V4 (MDA peripheral volume of distribution) in female subjects,[1]; compared to male,18%
same,"Body weight effect on CLM, Bootstrap median (95% CI)",[1]; covariate coefficient,"0.585 (0.209, 0.879)"
same,"Body weight effect on CLM, Estimate",[1]; covariate coefficient,0.580
same,"Body weight effect on QM, Bootstrap median (95% CI)",[1]; covariate coefficient,"1.02 (0.408, 1.63)"
same,"Body weight effect on QM, Estimate",[1]; covariate coefficient,1.00
same,"Sex effect on V4, Bootstrap median (95% CI)",[1]; female vs male,"−0.18 (−0.321, −0.0256)"
same,"Sex effect on V4, Estimate",[1]; female vs male,−0.181
same,Vd,"[1]; human, plasma, oral",20.8 L
same,clearance,"[1]; human, plasma, oral",582 mL/min
same,"IIV on CLM, Estimate",[1]; inter-individual variability,"32.0 ^ b , ^ c %CV"
same,"IIV on QM, Estimate",[1]; inter-individual variability,"46.8 ^ b , ^ d %CV"
same,"IIV on V4, Estimate",[1]; inter-individual variability,"35.2 ^ c , ^ d %CV"
same,"CLM, Bootstrap median (95% CI)",[1]; n = 1000 bootstrap,"36.1 (33.5, 38.8) L/h"
same,"QM, Bootstrap median (95% CI)",[1]; n = 1000 bootstrap,"83.9 (68.8, 103) L/h"
same,"V3, Bootstrap median (95% CI)",[1]; n = 1000 bootstrap,"20.8 (11.9, 28.4) L"
same,"V4, Bootstrap median (95% CI)",[1]; n = 1000 bootstrap,"213 (181, 246) L"
same,AUC0–inf LSM geometric mean ratio (90% CI),[2],0.99 (0.93–1.06)
same,C max LSM geometric mean ratio (90% CI),[2],0.96 (0.90–1.03)
same,AUC(0-inf),[2]; [5],358 ng·h/mL
same,AUC(0-inf),[2]; [6],343 ng·h/mL
same,Cmax,[2]; [5],12.5 ng/mL
same,AUC(0-inf),[2]; [7],330 ng·h/mL
same,AUC(0-inf),[2]; [8],369 ng·h/mL
"CNC(C)Cc1ccc2c(c1)OCO2 (stereo not drawn) [MDMA, 3,4‐methylenedioxymethamphetamine]",fmet (fraction of MDMA metabolized to MDA),[1]; FIXED in the model,0.1 FIXED
same,faster absorption in fasted subjects,[1]; MPKF fasted compared to NIDA light breakfast,193%
same,"Fasted status effect on ka, Bootstrap median (95% CI)",[1]; [9],"1.08 (0.277, 4.31)"
same,"Fasted status effect on ka, Estimate",[1]; [9],1.93
same,"Fed status effect on ka, Bootstrap median (95% CI)",[1]; [10],"−0.496 (−0.645, −0.239)"
same,"Fed status effect on ka, Estimate",[1]; [10],−0.484
same,"Study effect on V2/F, Bootstrap median (95% CI)",[1]; MPKF vs NIDA,"−0.267 (−0.342, −0.19)"
same,"Study effect on V2/F, Estimate",[1]; MPKF vs NIDA,−0.263
same,lower MDMA CL/F for MPKF subjects,[1]; compared to NIDA,36%
same,lower MDMA V2/F for MPKF subjects,[1]; compared to NIDA,26%
same,"Body weight effect on V2/F, Bootstrap median (95% CI)",[1]; covariate coefficient,"0.884 (0.6, 1.11)"
same,"Body weight effect on V2/F, Estimate",[1]; covariate coefficient,0.885
same,"ALAG1 (absorption lag time), Estimate",[1]; final MDMA PopPK model,0.322 h
same,"CL/F, Estimate",[1]; final MDMA PopPK model,41.5 L/h
same,"D1 (duration of zero order input), Estimate",[1]; final MDMA PopPK model,0.304 h
same,"V2/F, Estimate",[1]; final MDMA PopPK model,462 L
same,"ka, Estimate",[1]; final MDMA PopPK model,1.17 h⁻¹
same,"IIV on CL/F, Estimate",[1]; inter-individual variability,30.5 ^a %CV
same,"IIV on D1, Estimate",[1]; inter-individual variability,153 %CV
same,"IIV on KA, Estimate",[1]; inter-individual variability,60.2 %CV
same,"IIV on V2/F, Estimate",[1]; inter-individual variability,19.9 ^a %CV
same,"ALAG1, Bootstrap median (95% CI)",[1]; n = 1000 bootstrap,"0.323 (0.273, 0.358) h"
same,"CL/F, Bootstrap median (95% CI)",[1]; n = 1000 bootstrap,"41.8 (37.7, 45.8) L/h"
same,"D1, Bootstrap median (95% CI)",[1]; n = 1000 bootstrap,"0.271 (0.141, 0.485) h"
same,"V2/F, Bootstrap median (95% CI)",[1]; n = 1000 bootstrap,"461 (429, 496) L"
same,"ka, Bootstrap median (95% CI)",[1]; n = 1000 bootstrap,"1.17 (0.969, 1.43) 1/h"
same,CL/F (apparent oral clearance),[3],36.3 L/h
same,CLR (renal clearance),[3],9.40 L/h
same,AUC0–inf LSM geometric mean ratio (90% CI),[2],0.99 (0.94–1.04)
same,C max LSM geometric mean ratio (90% CI),[2],0.97 (0.92–1.01)
same,T max delay following administration with food,[2]; fed vs fasted,2 h
same,AUC(0-inf),[2]; [5],3730 ng·h/mL
same,Cmax,[2]; [5],234 ng/mL
same,Cmax,[2]; [6],230 ng/mL
same,AUC(0-inf),[2]; [7],3390 ng·h/mL
same,AUC(0-inf),[2]; [8],3320 ng·h/mL
same,"T max, Median [Min, Max]","[2]; plasma, 120 mg MDMA HCl, Fasted","2.1 [2.0, 8.0] h"
same,adverse events (AE) severity,"[2]; single 120 mg MDMA HCl, healthy volunteers",mild in severity and resolved
same,effective dose (as low as),[4],≥ 75 mg HCl
same,tolerated dose (as high as),[4]; split dose,≤ 225 mg HCl

# From article PMC11812931 (CPT: Pharmacometrics & Systems Pharmacology, 2024)
